Compound activity from PubChem BioAssay.
Most compounds without a hit are left out; they make up all but 3.5% or so of the library.
MrgX1 agonist – agonists of human MrgX1 receptor; Q96LB2; MrgX1-HEK293 cells, Fluo-4 calcium fluorescence, agonist mode; hits give high values; B-score at 10 µM; hit rate 0.44% among 310,000;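 active = calcium response B-score plate-corrected fluorescence ratio at least 3 library SD, with starting fluorescence B-score inside 5 SD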
Target sequence (Q96LB2 whole entry, looked up): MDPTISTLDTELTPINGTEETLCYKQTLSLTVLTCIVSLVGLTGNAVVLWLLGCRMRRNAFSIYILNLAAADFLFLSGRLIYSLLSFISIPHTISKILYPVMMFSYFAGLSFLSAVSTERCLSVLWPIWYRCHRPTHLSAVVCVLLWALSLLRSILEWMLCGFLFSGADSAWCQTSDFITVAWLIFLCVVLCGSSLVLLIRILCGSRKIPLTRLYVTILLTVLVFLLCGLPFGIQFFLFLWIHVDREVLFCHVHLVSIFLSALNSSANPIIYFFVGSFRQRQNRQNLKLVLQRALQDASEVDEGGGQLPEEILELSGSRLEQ
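Assay system: MrgX1-expressing HEK293 cells / Amount: fifteen thousand cells per well / Doses: test compound in the initial addition of three / Timing: cells plated overnight, dye loaded 0.5 h 37 °C, 0.5 h room temperature / Technique: kinetic calcium dye fluorescence, Fluo-4 NW / Control set: positive and negative controls per plate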
MrgX1 allo act – allosterically activates human MrgX1 receptor signaling | Q96LB2 | MrgX1-HEK293, Fluo-4 calcium flux, FDSS; hits give high values | B-score at 10 µM | hit rate 0.63% among 310,000 | AID 588675;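 active = plate-corrected calcium response at least 3 library SD above typical, normal starting fluorescence, not activating the receptor alone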;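 also: compound read alongside a low EC10 to EC30 dose of BAM8-22 agonist; peak minus trough fluorescence over baseline measured at the second addition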
MrgX1 antagonist – human MrgX1 receptor antagonism, primary screen; B-score at 10 µM; MRGX1-HEK293 calcium flux, Fluo-4, BAM8-22 antagonism; hits give low values; Q96LB2; hit rate 1.3% among 310,000;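 active = calcium-response B-score plate-corrected more than 3 library SD below zero, starting fluorescence within 5 deviations, no agonist response on first addition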;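 also: peak minus trough fluorescence over baseline after final BAM8-22 challenge near maximal dose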
RGS4 block – human RGS4 inhibition; HEK293 M3R/RGS4 inducible, Fluo-4 calcium flux; hits give high values; triggered by carbachol at its EC20; B-score at 10 µM; AID 463165; P49798; hit rate 0.45% among 310,000;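 active = B-score, a plate-corrected calcium signal, over three deviations above library mean, with baseline fluorescence within five deviations of library mean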;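 also: RGS4 expression induced by doxycycline in cells with stable M3 receptor; B-score is computed from the integrated fluorescence ratio over baseline after carbachol; higher B-score means a larger calcium signal and so more RGS4 inhibition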
Target sequence (P49798 whole entry, looked up): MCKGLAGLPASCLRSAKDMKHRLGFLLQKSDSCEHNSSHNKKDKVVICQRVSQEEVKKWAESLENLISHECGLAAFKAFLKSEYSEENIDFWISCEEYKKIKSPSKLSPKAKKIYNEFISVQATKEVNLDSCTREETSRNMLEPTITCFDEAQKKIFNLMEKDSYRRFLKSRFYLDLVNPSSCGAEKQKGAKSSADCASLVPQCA
RGS4 act – RGS4 potentiation or activation; HEK293 M3R/inducible RGS4, carbachol calcium flux Fluo4; hits give low values; B-score at 10 µM; hit rate 0.92% among 310,000; AID 463111;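 active = B-score of the integrated calcium signal more than 4 SD below the library mean, with starting fluorescence not abnormally high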;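 also: negative B-score means reduced calcium response which marks RGS4 activation or potentiation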
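System – HEK293 FlpIn-TREx cells, stable M3R, doxycycline-inducible RGS4 · Reagent – ECmax carbachol challenge · Times – compound preincubation 20 min at room temperature before agonist · Technique – Fluo4 fluorescence kinetic imaging of calcium · Measure – B score of integrated Fluo4 ratio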
Starred values were filed as active, the others as inactive.

O=[N+]([O-])c1cc([N+](=O)[O-])c(Oc2c(F)ccc(F)c2F)cc1NN1CCCCC1 was read as MrgX1 agonist inactive, MrgX1 allo act inactive, MrgX1 antagonist inactive, RGS4 block inactive and RGS4 act -7.2*.
`Cc1ccc(S(=O)(=O)NCC(=O)N/N=C/c2ccccc2O)cc1` gave MrgX1 agonist inactive, MrgX1 allo act inactive, MrgX1 antagonist -5.4*, RGS4 block inactive and RGS4 act inactive.
Screening CNC(=O)COC(=O)/C=C/c1cccs1 returned MrgX1 agonist inactive, MrgX1 allo act 6.5*, MrgX1 antagonist inactive, RGS4 block inactive and RGS4 act inactive.
Screening Cc1cc(/C=C2\SC(=S)NC2=O)c(C)n1-c1ccc(O)cc1 returned MrgX1 agonist 43*, MrgX1 allo act inactive, MrgX1 antagonist inactive, RGS4 block inactive and RGS4 act inactive.
CC(C)=CC(=O)OCC(=O)Nc1cccc([N+](=O)[O-])c1 was read as MrgX1 agonist inactive, MrgX1 allo act inactive, MrgX1 antagonist -8.6*, RGS4 block inactive and RGS4 act inactive.
For CCOc1ccc(-c2[nH]ncc2-c2ccc(Cl)cc2)c(O)c1 the results were MrgX1 agonist inactive, MrgX1 allo act 13*, MrgX1 antagonist -13*, RGS4 block inactive and RGS4 act inactive.
`CN1CC=C2C(C#N)=C(N)C(C#N)(C#N)[C@H](c3ccoc3)[C@H]2C1` gave MrgX1 agonist inactive, MrgX1 allo act inactive, MrgX1 antagonist inactive, RGS4 block inactive and RGS4 act inactive.
`COc1cc(N=c2ssnc2Cl)c(OC)cc1Cl` gave MrgX1 agonist 40*, MrgX1 allo act inactive, MrgX1 antagonist inactive, RGS4 block inactive and RGS4 act inactive.
CC(=O)Nc1ccc(OCCOc2ccc(/C=C3\C(=N)N4N=C(C)SC4=NC3=O)cc2)cc1 was read as MrgX1 agonist inactive, MrgX1 allo act 9.5*, MrgX1 antagonist inactive, RGS4 block inactive and RGS4 act inactive.
For CCOC(=O)c1cc2c(ccn2C)n1Cc1ccccc1Cl the results were MrgX1 agonist inactive, MrgX1 allo act inactive, MrgX1 antagonist inactive, RGS4 block inactive and RGS4 act -7.3*.
For COc1ccc2c(c1OC)C(=O)N1C2SC(C)(C)[C@H]1C(=O)NC1CC1 (some centres not stated) the results were MrgX1 agonist inactive, MrgX1 allo act inactive, MrgX1 antagonist inactive, RGS4 block inactive and RGS4 act inactive.
For COc1ccccc1Nc1nnc(SCc2nnc(-c3cc(OC)c(OC)c(OC)c3)o2)s1 the results were MrgX1 agonist inactive, MrgX1 allo act 7.1*, MrgX1 antagonist inactive, RGS4 block inactive and RGS4 act inactive.
COc1cc(/C=C/C(=O)NC(=O)c2ccccc2O)ccc1O was read as MrgX1 agonist inactive, MrgX1 allo act 12*, MrgX1 antagonist inactive, RGS4 block inactive and RGS4 act inactive.
`Fc1ccccc1N1CCN(c2cnc3ccccc3n2)CC1` gave MrgX1 agonist inactive, MrgX1 allo act inactive, MrgX1 antagonist inactive, RGS4 block inactive and RGS4 act inactive.
CS(=O)(=O)c1ccc(NC(=O)CCN2C(=O)C3CC=CCC3C2=O)cc1 (configuration not stated) was read as MrgX1 agonist inactive, MrgX1 allo act inactive, MrgX1 antagonist inactive, RGS4 block inactive and RGS4 act inactive.
Cc1ccc(C)c(Cn2c(C(=O)OC(C)C)cc3c2ccn3C)c1 was read as MrgX1 agonist inactive, MrgX1 allo act inactive, MrgX1 antagonist inactive, RGS4 block inactive and RGS4 act -7*.
`Clc1ccccc1-c1nnc(-c2ccc3c(c2)OCO3)o1` gave MrgX1 agonist inactive, MrgX1 allo act inactive, MrgX1 antagonist inactive, RGS4 block inactive and RGS4 act inactive.
CCN(CC)CCN1C(=O)C(=O)/C(=C(/O)c2ccc(S(=O)(=O)N3CCOCC3)cc2)C1c1ccc(C)cc1 (configuration not stated) was read as MrgX1 agonist inactive, MrgX1 allo act inactive, MrgX1 antagonist inactive, RGS4 block inactive and RGS4 act inactive.
For CC[C@H](C)[C@H]1O[C@]2(CC[C@@H]1C)C[C@@H]1C[C@@H](CC=C(C)[C@@H](O[C@H]3C[C@H](OC)[C@@H](O[C@H]4C[C@H](OC)[C@@H](O)[C@H](C)O4)[C@H](C)O3)[C@@H](C)C=CC=C3CO[C@@H]4[C@H](O)C(C)=C[C@@H](C(=O)O1)[C@]34O)O2 the results were MrgX1 agonist inactive, MrgX1 allo act inactive and MrgX1 antagonist inactive.
Screening CCOc1cc(CNCCSc2nnnn2C)cc(Br)c1OCc1ccccc1F returned MrgX1 agonist inactive, MrgX1 allo act inactive, MrgX1 antagonist -4.7*, RGS4 block inactive and RGS4 act inactive.
O=C(CNC(=O)N1CC(=O)Nc2ccccc21)NCCc1c[nH]c2ccccc12 was read as MrgX1 agonist inactive, MrgX1 allo act inactive, MrgX1 antagonist inactive, RGS4 block inactive and RGS4 act inactive.
`N#C/C(=C(/O)COc1ccccc1)c1nc2ccccc2s1` gave MrgX1 agonist inactive, MrgX1 allo act inactive, MrgX1 antagonist inactive, RGS4 block inactive and RGS4 act inactive.
`CCOc1ccc(C(=O)NCC(=O)NNC(=O)C2COc3ccccc3O2)cc1OCC` (configuration not stated) gave MrgX1 agonist inactive, MrgX1 allo act inactive, MrgX1 antagonist -5.4*, RGS4 block inactive and RGS4 act inactive.
`CCc1ccc(C2C(C#N)=C(N)C(C#N)(C#N)C3=CCC(C(C)(C)C)CC32)cc1` (configuration not stated) gave MrgX1 agonist inactive, MrgX1 allo act inactive, MrgX1 antagonist -5.8*, RGS4 block inactive and RGS4 act inactive.
`O=C(O)c1ccc(/C=N/NC(=O)C2CC2(c2ccccc2)c2ccccc2)cc1` (configuration not stated) gave MrgX1 agonist inactive, MrgX1 allo act inactive, MrgX1 antagonist -5.7*, RGS4 block inactive and RGS4 act inactive.
`O=c1c(/C=N\NS(=O)(=O)c2ccccc2)coc2ccc(Cl)cc12` gave MrgX1 agonist inactive, MrgX1 allo act inactive, MrgX1 antagonist inactive, RGS4 block inactive and RGS4 act inactive.
CCCCN(CC)S(=O)(=O)c1ccc(C(=O)Nc2nnc(-c3cccs3)o2)cc1 was read as MrgX1 agonist 33*, MrgX1 allo act inactive, MrgX1 antagonist inactive, RGS4 block inactive and RGS4 act inactive.
Cc1ccc(S(=O)(=O)N2[C@@H](c3ccc(Cl)cc3)C(C(=O)O)=CC[C@H]2c2ccc3c(c2)OCO3)cc1 was read as MrgX1 agonist inactive, MrgX1 allo act inactive and MrgX1 antagonist inactive.
For Cc1ccc(OCC(=O)NNC(=O)CCc2ccccc2)c(Br)c1 the results were MrgX1 agonist inactive, MrgX1 allo act inactive, MrgX1 antagonist inactive, RGS4 block inactive and RGS4 act inactive.
